Calls of active or inactive are those of the source. The calls are words filed in the database; no cut-off is given here.
Experiments:
[1] = system: Pseudomonas aeruginosa; assay: Antibiofilm activity against Pseudomonas aeruginosa clinical isolate 59 assessed as inhibition of biofilm formation at MIC incubated for 24 hrs by crystal violet staining based microtiter plate method; type: functional
How it was run: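 In BM2, bacteria at 1 × 10^6 CFU/mL were incubated with 2-fold serial peptide dilutions for 24 h at 37 °C without agitation. Unattached cells were washed off, and the remaining biofilm was stained with 0.1% crystal violet and read at OD590. Blanks had no bacteria. Biomass is given as % of untreated biofilm; at least three biological repeats.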

[2] = system: Pseudomonas aeruginosa; assay: Induction of biofilm degradation of Pseudomonas aeruginosa clinical isolate 629 at sub MIC concentration incubated for 1 hr by crystal violet staining analysis; type: functional
How it was run: (§1)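 Bacteria at 1 × 10^6 CFU/mL in BM2 grown static at 37 °C for 24 h to form biofilm. Wells rinsed of unattached cells, then exposed for 1 h to serial peptide dilutions (1.56–50 μM). Washed, stained with 0.1% crystal violet, A590 read. Biomass given as % of untreated biofilm; no-bacteria wells as blanks. At least three biological repeats.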

[3] = system: Pseudomonas aeruginosa; assay: Induction of biofilm degradation of Pseudomonas aeruginosa clinical isolate 25 at sub MIC concentration incubated for 1 hr by crystal violet staining analysis; type: functional; how it was run: as §1
[4] = system: Pseudomonas aeruginosa; assay: Induction of biofilm degradation of Pseudomonas aeruginosa clinical isolate 71 at sub MIC concentration incubated for 1 hr by crystal violet staining analysis; type: functional; how it was run: as §1
[5] = system: Pseudomonas aeruginosa; assay: Induction of biofilm degradation of Pseudomonas aeruginosa clinical isolate 46 at sub MIC concentration incubated for 1 hr by crystal violet staining analysis; type: functional; how it was run: as §1
[6] = system: Pseudomonas aeruginosa; assay: Induction of biofilm degradation of Pseudomonas aeruginosa clinical isolate 995 at sub MIC concentration incubated for 1 hr by crystal violet staining analysis; type: functional; how it was run: as §1
[7] = system: Pseudomonas aeruginosa; assay: Induction of biofilm degradation of Pseudomonas aeruginosa clinical isolate 52 at sub MIC concentration incubated for 1 hr by crystal violet staining analysis; type: functional; how it was run: as §1
[8] = system: Pseudomonas aeruginosa; assay: Induction of biofilm degradation of Pseudomonas aeruginosa clinical isolate 29 at sub MIC concentration incubated for 1 hr by crystal violet staining analysis; type: functional; how it was run: as §1
[9] = system: Pseudomonas aeruginosa; assay: Induction of biofilm degradation of Pseudomonas aeruginosa clinical isolate 59 at 50 uM incubated for 1 hr by crystal violet staining analysis
[10] = system: Pseudomonas aeruginosa; assay: Induction of biofilm degradation of Pseudomonas aeruginosa clinical isolate 251 at sub MIC concentration incubated for 1 hr by crystal violet staining analysis; type: functional; how it was run: as §1
[11] = system: Pseudomonas aeruginosa; assay: Induction of biofilm degradation of Pseudomonas aeruginosa clinical isolate 238 at sub MIC concentration incubated for 1 hr by crystal violet staining analysis; type: functional; how it was run: as §1
[12] = system: Pseudomonas aeruginosa; assay: Induction of biofilm degradation of Pseudomonas aeruginosa clinical isolate 99 at sub MIC concentration incubated for 1 hr by crystal violet staining analysis; type: functional; how it was run: as §1
[13] = system: Pseudomonas aeruginosa; assay: Induction of biofilm degradation of Pseudomonas aeruginosa clinical isolate PAO1 at sub MIC concentration incubated for 1 hr by crystal violet staining analysis; type: functional; how it was run: as §1
[14] = system: Pseudomonas aeruginosa; assay: Antibiofilm activity against Pseudomonas aeruginosa clinical isolate 25 assessed as inhibition of biofilm formation at 1.56 uM incubated for 24 hrs by crystal violet staining based microtiter plate method; type: functional, organism-based
How it was run: (§2)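 Washed overnight cultures in BM2 medium at 1 × 10^6 CFU/mL with 2-fold serial peptide dilutions in a U-bottom 96-well plate. Incubated 24 h at 37 °C without agitation. Unattached cells washed off, then 0.1% crystal violet stain read at 590 nm. No-bacteria blanks. Biomass expressed as % of untreated biofilm. At least three biological repeats.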

[15] = system: Pseudomonas aeruginosa; assay: Bactericidal activity against Pseudomonas aeruginosa clinical isolate 24 derived from cystic fibrosis patient sputum assessed as killing rate at 10 uM measured after 1 hr by time-kill assay relative to control; type: functional
How it was run: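 Pooled CF patient sputum diluted 10-fold in 10 mM phosphate buffer (pH 7.0), centrifuged and 0.22 μm filtered. Bacteria at 10^6 CFU/mL in 10% sputum supernatant with 10 μM peptide for 1 h at 37 °C. Diluted and plated on LB agar; colonies counted against untreated plates.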

[16] = system: Pseudomonas aeruginosa; assay: Antibiofilm activity against Pseudomonas aeruginosa clinical isolate 99 assessed as inhibition of biofilm formation at 1.56 uM incubated for 24 hrs by crystal violet staining based microtiter plate method; type: functional, organism-based; how it was run: as §2
[17] = system: Pseudomonas aeruginosa; assay: Antibiofilm activity against Pseudomonas aeruginosa clinical isolate 72 assessed as inhibition of biofilm formation at 1.56 uM incubated for 24 hrs by crystal violet staining based microtiter plate method; type: functional, organism-based; how it was run: as §2
[18] = system: Pseudomonas aeruginosa; assay: Antibiofilm activity against Pseudomonas aeruginosa clinical isolate 995 assessed as inhibition of biofilm formation at 1.56 uM incubated for 24 hrs by crystal violet staining based microtiter plate method; type: functional, organism-based; how it was run: as §2
[19] = system: Pseudomonas aeruginosa; assay: Antibiofilm activity against Pseudomonas aeruginosa PAO1 in artificial sputum medium at 25 uM incubated for 24 hrs by resazurin staining based microtiter plate method relative to control; type: functional
How it was run: (§3)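 Washed overnight culture set to OD ~0.05 in BM2, diluted 1:100 into artificial sputum medium (pH 6.9) in 24-well plates. Grown 3 days aerobically at 37 °C with agitation. Peptides (12.5–100 μM) added for 24 h with agitation. Biofilm disrupted by cellulase for 1 h at 37 °C. Resazurin 0.02% for 1–2 h, fluorescence ex 530/em 590 nm; viability as % of untreated wells.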

[20] = system: Pseudomonas aeruginosa; assay: Antibiofilm activity against Pseudomonas aeruginosa clinical isolate 82 assessed as inhibition of biofilm formation at 1.56 uM incubated for 24 hrs by crystal violet staining based microtiter plate method; type: functional, organism-based; how it was run: as §2
[21] = system: Pseudomonas aeruginosa; assay: Antibiofilm activity against Pseudomonas aeruginosa clinical isolate 82 in artificial sputum medium at 25 uM incubated for 24 hrs by resazurin staining based microtiter plate method relative to control; type: functional
How it was run: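 Overnight cultures were washed, resuspended in BM2 to OD ~0.05, and diluted 1:100 into artificial sputum medium (pH 6.9). Biofilms grew 3 days at 37 °C with aerobic agitation in 24-well plates. Peptides (12.5–100 μM) were then added for 24 h with agitation. Biofilm was disrupted with cellulase for 1 h at 37 °C. Resazurin (0.02%) was added for 1–2 h, fluorescence read at ex 530/em 590 nm, and viability expressed as % of untreated wells.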

[22] = system: Pseudomonas aeruginosa; assay: Antibiofilm activity against Pseudomonas aeruginosa clinical isolate 52 assessed as inhibition of biofilm formation at 1.56 uM incubated for 24 hrs by crystal violet staining based microtiter plate method; type: functional, organism-based; how it was run: as §2
[23] = system: Pseudomonas aeruginosa; assay: Antibiofilm activity against Pseudomonas aeruginosa clinical isolate 46 in artificial sputum medium at 50 uM incubated for 24 hrs by resazurin staining based microtiter plate method; type: functional, organism-based; how it was run: as §3
[24] = system: Pseudomonas aeruginosa; assay: Antibiofilm activity against Pseudomonas aeruginosa assessed as inhibition of biofilm formation at 0.5 times of MIC incubated for 24 hrs by crystal violet staining based microtiter plate method; type: functional, organism-based; how it was run: as §2
[25] = system: Pseudomonas aeruginosa; assay: Antibiofilm activity against Pseudomonas aeruginosa clinical isolate 82 in artificial sputum medium at 100 uM incubated for 24 hrs by resazurin staining based microtiter plate method; type: functional, organism-based; how it was run: as §3
[26] = system: Pseudomonas aeruginosa; assay: Antibiofilm activity against Pseudomonas aeruginosa clinical isolate 251 assessed as inhibition of biofilm formation at 1.56 uM incubated for 24 hrs by crystal violet staining based microtiter plate method; type: functional, organism-based; how it was run: as §2
[27] = system: Pseudomonas aeruginosa; assay: Antibiofilm activity against Pseudomonas aeruginosa clinical isolate 46 in artificial sputum medium at 100 uM incubated for 24 hrs by resazurin staining based microtiter plate method; type: functional, organism-based; how it was run: as §3

SMILES: CC[C@H](C)[C@H](NC(=O)[C@H](CCCCN)NC(=O)[C@H](CCC(=O)O)NC(=O)[C@H](CCCCN)NC(=O)[C@H](CO)NC(=O)[C@H](CCCCN)NC(=O)[C@H](CCCNC(=N)N)NC(=O)[C@H](Cc1ccccc1)NC(=O)[C@H](Cc1ccccc1)NC(=O)[C@H](CC(=O)O)NC(=O)CNC(=O)[C@H](CC(C)C)NC(=O)[C@@H](N)CC(C)C)C(=O)NCC(=O)N[C@@H](CCCCN)C(=O)N[C@@H](CCC(=O)O)C(=O)N[C@@H](Cc1ccccc1)C(=O)N[C@@H](CCCCN)C(=O)N[C@@H](CCCNC(=N)N)C(=O)N[C@H](C(=O)N[C@H](C(=O)N[C@@H](CCC(N)=O)C(=O)N[C@@H](CCCNC(=N)N)C(=O)N[C@H](C(=O)N[C@@H](CCCCN)C(=O)N[C@@H](CC(=O)O)C(=O)N[C@@H](Cc1ccccc1)C(=O)N[C@@H](CC(C)C)C(=O)N[C@@H](CCCNC(=N)N)C(=O)N[C@@H](CC(N)=O)C(=O)N[C@@H](CC(C)C)C(=O)N[C@H](C(=O)N1CCC[C@H]1C(=O)N[C@@H](CCCNC(=N)N)C(=O)N[C@H](C(=O)N[C@@H](CCC(=O)O)C(=O)N[C@@H](CO)C(N)=O)[C@@H](C)O)C(C)C)[C@@H](C)CC)C(C)C)[C@@H](C)CC
- inhibition (INH) [1]: 30%

SMILES: CC(C)C[C@H](NC(=O)[C@H](CC(C)C)NC(=O)[C@H](CC(C)C)NC(=O)[C@H](CC(C)C)NC(=O)[C@H](CC(C)C)NC(=O)[C@H](CC(C)C)NC(=O)[C@H](CC(C)C)NC(=O)[C@H](CC(C)C)NC(=O)[C@H](CC(C)C)NC(=O)[C@H](CCCCN)NC(=O)[C@H](CCCCN)NC(=O)[C@@H](N)CCCCN)C(=O)N[C@@H](CCCCN)C(=O)N[C@@H](CCCCN)C(=O)N[C@@H](CCCCN)C(N)=O
- Activity [2]: Active
- Activity [3]: Active
- Activity [4]: Active
- Activity [5]: Active
- Activity [6]: Active
- Activity [7]: Active
- Activity [8]: Active
- Activity [9]: 40%
- Activity [10]: Active
- Activity [11]: Active
- Activity [12]: Active
- Activity [13]: Active

SMILES: CC(C)C[C@H](NC(=O)[C@H](CC(C)C)NC(=O)[C@H](CCCCN)NC(=O)[C@H](CC(C)C)NC(=O)[C@H](CC(C)C)NC(=O)[C@H](CCCCN)NC(=O)[C@H](CCCCN)NC(=O)[C@H](CC(C)C)NC(=O)[C@H](CC(C)C)NC(=O)[C@H](CCCCN)NC(=O)[C@H](CCCCN)NC(=O)[C@H](CC(C)C)NC(=O)[C@H](CC(C)C)NC(=O)[C@H](CCCCN)NC(=O)[C@@H](N)CC(C)C)C(N)=O
- inhibition [14]: Active
- Activity [15]: >97.91%
- inhibition [16]: Active
- inhibition [17]: Active
- inhibition [18]: Active
- Activity [19]: 66.7%
- inhibition [20]: Active
- Activity [21]: 57.94%
- inhibition [22]: Active
- Activity [23]: Active
- inhibition [24]: Active
- Activity [25]: Active
- inhibition [26]: Active
- Activity [27]: Active

Reference: ChEMBL document CHEMBL5143722, “Antimicrobial Peptides against Multidrug-Resistant Pseudomonas aeruginosa Biofilm from Cystic Fibrosis Patients” (J Med Chem, 2022)
